Assays:
[1] = test system: Laboratory variant 3 5′ ORF1 sequence; experiment: Luciferase reporter assay, Laboratory variant 3 leader; format: biochemical
Summary of the method: (§1)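 In vitro translation in nuclease-treated rabbit reticulocyte lysate. The target 5′-end leader sits upstream of firefly luciferase; RNA is T7-transcribed from NotI-cut plasmid (1 nM final). Test compound is added at 0.01–83 μM final, and reactions run 75 min at 37 °C, then are chilled on ice. Percent inhibition is calculated from luciferase signal versus no-compound reaction. Each assay was run at least twice, by two investigators in separate labs.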

[2] = test system: Hu/NoV/GI.1/Norwalk virus/1968/US 5′ ORF1 sequence; experiment: Luciferase reporter assay, Norwalk leader; format: biochemical, human norovirus; details: target with 1 mismatch to Noro 1.1; luciferase signal
Summary of the method: as §1

[3] = test system: Laboratory variant 2 5′ ORF1 sequence; experiment: Luciferase reporter assay, Laboratory variant 2 leader; format: biochemical
Summary of the method: as §1

[4] = test system: Norwalk virus replicon in HG23 cells; experiment: PMO inhibition of norovirus protein expression in replicon cell line HG23; format: cell-based; details: 16 μM, 5-day incubation, immunofluorescence
Summary of the method: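 HG23 cells (Huh-7-derived Norwalk replicon line, DMEM/10% FBS/0.25 mg/ml neomycin) received 16 μM unconjugated morpholino by nucleofection (solution L, program A020). A total of 2×10^6 cells were seeded and incubated 5 days at 37 °C. Cells were then fixed in ice-cold methanol and analysed by immunofluorescence with guinea pig antisera against Norwalk VP1 and RdRP.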

[5] = test system: Norwalk virus replicon in HG23 cells; experiment: Norwalk virus RNA in replicon-bearing HG23 cells; format: cell-based; details: 16 μM, quantitative real-time RT-PCR, data not shown
Summary of the method: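 HG23 replicon cells were electroporated with 16 μM test compound and incubated 5 days at 37 °C. Replicon RNA in treated and untreated cells was then quantified by single-step real-time RT-PCR with a standard curve in each run. Cycling: 45 °C 30 min, 95 °C 10 min, then 45 cycles of 95 °C 30 s, 50 °C 1 min, 72 °C 30 s.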

[6] = test system: Hu/No.V/GII.4/Lordsdale/1993/UK 5′ ORF1 sequence; experiment: Luciferase reporter assay, Lordsdale leader; format: biochemical, human norovirus
Summary of the method: as §1

[7] = test system: Hu/NoV/GI.2/Southampton/1991/UK 5′ ORF1 sequence; experiment: Luciferase reporter assay, Southampton leader; format: biochemical, human norovirus; details: target with 0 mismatches to Noro 1.1; luciferase signal
Summary of the method: as §1

[8] = test system: Hu/NoV/GII.12/CN2753/1998/USA 5′ ORF1 sequence; experiment: Luciferase reporter assay, CN2753 leader; format: biochemical, human norovirus; details: target with 2 mismatches to Noro 1.1; luciferase signal
Summary of the method: as §1

[9] = test system: Bo/NoV/GIII.1/Jena/1998/DEU 5′ ORF1 sequence; experiment: Luciferase reporter assay, Jena bovine norovirus leader; format: biochemical
Summary of the method: as §1

[10] = test system: Laboratory variant 1 5′ ORF1 sequence; experiment: Luciferase reporter assay, Laboratory variant 1 leader; format: biochemical
Summary of the method: as §1

[11] = test system: Hu/NoV/GI.6/WUG1/2000/JP 5′ ORF1 sequence; experiment: Luciferase reporter assay, WUG1 leader; format: biochemical, human norovirus; details: target with 1 mismatch to Noro 1.1; luciferase signal
Summary of the method: as §1

[12] = test system: Hu/NoV/GII.4/CN3050/1998/USA 5′ ORF1 sequence; experiment: Luciferase reporter assay, CN3050 leader; format: biochemical, human norovirus
Summary of the method: as §1

[13] = test system: MNV-1; experiment: Mouse norovirus PPMO inhibition assay in RAW264.7 cells; format: cell-based, murine norovirus
Summary of the method: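 RAW264.7 cells (2×10^5/well) were seeded and incubated overnight, then rinsed and exposed 4 h to test compound in plain DMEM (8 replicate wells). They were rinsed again and infected with MNV-1.CW1 for 2 h at 37 °C, then kept 3 days at 37 °C. Wells were formalin-fixed and stained with crystal violet; methanol-eluted stain was read at A570. Variants used fixed compound with 10-fold virus dilutions (20–2×10^5 PFU/well), or 1.25–80 μM compound with 2×10^4 PFU/well. % lysis = ([treated]−[treated+infected])/[treated]×100.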

[14] = target with 6 mismatches to Noro 1.1, luciferase signal

CGACGCCATCATCATTCAC [Noro 1.1]
inhibition of translation ([1]; LabVar3, 6 nucleotide differences, data not shown): completely failed to inhibit translation
Outcome of in vitro assay [1, 14]: No inhibition
Outcome of in vitro assay [2]: Inhibition (Inhibition defined as > 60% reduction of protein synthesis, as defined by luciferase signal.)
inhibition of translation ([3]; LabVar 2, 5 nucleotide changes): less efficiently
Outcome of in vitro assay ([3]; target with 5 mismatches to Noro 1.1, luciferase signal): Inhibition (Inhibition defined as > 60% reduction of protein synthesis, as defined by luciferase signal.)
Norwalk virus protein translation in HG23 cells [4]: effectively inhibited norovirus protein translation
Norwalk virus RNA level [5]: did not see a significant reduction in RNA
inhibition of translation achieved ([6]; GII.4 variant): 100%
Outcome of in vitro assay ([6]; target with 2 mismatches to Noro 1.1, luciferase signal): Inhibition (Inhibition defined as > 60% reduction of protein synthesis, as defined by luciferase signal.)
Outcome of in vitro assay [7]: Inhibition (Inhibition defined as > 60% reduction of protein synthesis, as defined by luciferase signal.)
Outcome of in vitro assay [8]: Inhibition (Inhibition defined as > 60% reduction of protein synthesis, as defined by luciferase signal.)
maximal inhibition achieved ([9]; range of concentrations tested, 0.01 to 83 μM): ≤ 57%
Outcome of in vitro assay [9, 14]: No inhibition
inhibition of translation ([10]; LabVar 1, 4 nucleotide changes): less efficiently
Outcome of in vitro assay ([10]; target with 4 mismatches to Noro 1.1, luciferase signal): Inhibition (Inhibition defined as > 60% reduction of protein synthesis, as defined by luciferase signal.)
Outcome of in vitro assay [11]: Inhibition (Inhibition defined as > 60% reduction of protein synthesis, as defined by luciferase signal.)
inhibition of translation achieved ([12]; GII.4 variant): 100%
Outcome of in vitro assay ([12]; target with 3 mismatches to Noro 1.1, luciferase signal): Inhibition (Inhibition defined as > 60% reduction of protein synthesis, as defined by luciferase signal.)

CGCAGAAGATGGCGTTGCCATCCTC [PPMO C]
effectiveness in inhibiting viral replication ([13]; 20 μM PPMO, 2 × 10^4 PFU/well MNV-1): 70%
maximal dose of MNV-1 inhibited ([13]; PPMO C 80 μM, MNV-1 20 to 2 × 10^5 PFU/well, 8 replicates): up to 2 × 10^5 PFU

CGTTGCCATCCTCATTTCAC [PPMO B]
dose of MNV-1 whose replication is completely inhibited ([13]; PPMO B 20 μM, MNV-1 20 to 2 × 10^5 PFU/well, 8 replicates): 2 × 10^3 PFU

Source: PMC3703767 (Virology, 2008)
